Source: PubChem (Broad Institute)
This is a sample that favours compounds with a hit; in the whole collection about 5.9% have one here.
T cruzi growth-1 = T. cruzi intracellular proliferation inhibitors, primary screen, cell-based, beta-gal Tulahuen parasites, NIH3T3 host, luminescence. hit rate 5.9% among 77,000. AID 624255, 2012. T. cruzi beta-gal in NIH3T3, GalScreen luminescence, 90 h. inhibition, % at 8.34 µM;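 active means mean inhibition above about 93%, with at least 55% of replicates each passing it, limit read from the data, passing the limit was not always enough; inconclusive means only one of those two conditions holds; inactive means neither condition holds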
Pf Dd2 growth = P. falciparum Dd2 growth inhibitors, primary screen, SYBR Green fluorescence, single dose replicates; 72 h; stronger effect = lower value; activity change, % at 10 µM; hit rate 2.3% among 94,000; in the data active means activity change below about -80%; inconclusive means no clear call, values can overlap the other calls
GASC1 inh = inhibitors of GASC-1 (KDM4C) histone demethylase, primary screen, biochemical, single concentration HTS | AID 720574, 2013 | Lysine-specific demethylase 4C (Homo sapiens), Q9H3R0 | GST-KDM4C 2-372, H3K9me3 peptide, LANCE TR-FRET | inhibition, % at 12.5 µM | hit rate 0.15% among 96,000;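 active means mean replicate inhibition above about 25%, with at least 55% of replicates also reaching it, limit read from the data, passing the limit was not always enough; inconclusive means only one of those two conditions met; inactive means neither condition met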
Target sequence (Q9H3R0 2-372 limits assumed): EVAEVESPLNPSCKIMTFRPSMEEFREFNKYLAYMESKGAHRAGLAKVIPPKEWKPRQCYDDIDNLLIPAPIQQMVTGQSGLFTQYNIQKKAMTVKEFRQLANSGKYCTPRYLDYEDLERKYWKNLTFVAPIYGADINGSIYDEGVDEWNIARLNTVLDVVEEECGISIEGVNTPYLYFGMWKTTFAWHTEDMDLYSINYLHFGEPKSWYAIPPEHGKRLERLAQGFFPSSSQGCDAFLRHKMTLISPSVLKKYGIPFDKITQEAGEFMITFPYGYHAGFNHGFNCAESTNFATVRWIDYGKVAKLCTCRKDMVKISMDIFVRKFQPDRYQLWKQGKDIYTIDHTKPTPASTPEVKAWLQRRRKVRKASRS
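Compound: one test concentration per compound; Material: GST-GASC-1 enzyme fragment 2-372; Amount: GASC-1 enzyme at 10 nM final in reaction; Also added: H3K9me3 peptide substrate, Fe(II), 2-oxoglutarate; Technique: LANCE TR-FRET; Times: 30 min demethylation and 1 h detection at room temperature.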
IDH1 mut inh = inhibitors of IDH1 R132H reductase, primary screen, biochemical, plate reader, single point | AID 624101, 2012 | inhibition, % at 10 µM | Isocitrate dehydrogenase [NADP] cytoplasmic (Homo sapiens), O75874 | diaphorase/resazurin fluorescence, 60 min | hit rate 0.18% among 70,000; in the data active means inhibition above about 34%; inconclusive means no clear call, values can overlap the other calls; inactive means below about 11%
Target sequence (O75874 whole entry R132H): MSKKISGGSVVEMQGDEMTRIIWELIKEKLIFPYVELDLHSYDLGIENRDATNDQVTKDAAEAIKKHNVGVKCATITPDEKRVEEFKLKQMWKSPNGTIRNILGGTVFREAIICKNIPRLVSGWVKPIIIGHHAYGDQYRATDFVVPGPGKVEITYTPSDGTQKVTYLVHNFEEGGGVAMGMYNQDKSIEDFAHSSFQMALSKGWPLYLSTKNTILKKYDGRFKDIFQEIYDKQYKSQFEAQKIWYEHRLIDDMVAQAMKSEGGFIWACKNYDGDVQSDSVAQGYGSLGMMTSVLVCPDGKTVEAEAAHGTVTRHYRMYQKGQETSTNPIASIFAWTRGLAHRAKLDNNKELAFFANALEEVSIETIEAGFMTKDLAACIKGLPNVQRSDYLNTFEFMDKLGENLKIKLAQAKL
T cruzi growth-2 = T. cruzi intracellular proliferation inhibitors, confirmation, cell-based, NIH3T3 host, beta-gal parasite, luminescence, cherry-pick; shares compounds with T cruzi growth-1; hit rate 72% among 5,600; T. cruzi beta-gal in NIH3T3, GalScreen luminescence, 90 h; inhibition, % at 8.35 µM;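 active means mean replicate inhibition above about 95% and at least 55% of replicates individually reaching it, limit read from the data; inconclusive means only one of the two criteria is met; inactive means neither criterion is met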
T cruzi growth-3 = inhibitors of intracellular T. cruzi replication, confirmation, NIH3T3 host cells, beta-gal parasites, cherry-pick, set 2; shares compounds with T cruzi growth-1; T. cruzi beta-gal in NIH3T3, GalScreen luminescence, 90 h; inhibition, % at 2.09 µM; hit rate 21% among 5,600; AID 651740, 2012;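 active means mean inhibition above about 95%, with at least 55% of replicates also reaching it, limit read from the data; inconclusive means meets just one of the two conditions; inactive means meets neither condition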
3T3 cytotox = cytotoxicity in mouse NIH/3T3 fibroblasts, confirmation, cytotoxicity control for T. cruzi proliferation inhibitor project, cell-based, cherry-pick, single point; shares compounds with T cruzi growth-1; NIH/3T3 viability, CellTiter-Glo ATP luminescence, 90 h; cytotoxicity (signal decrease), % at 8.35 µM; hit rate 14% among 5,600; AID 651742, 2012;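 active means mean signal decrease across replicates above about 35% based on untreated-well scatter, with enough replicates individually passing, limit read from the data; inconclusive means no rule stated though some were filed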
NIH3T3 tox 2 = NIH/3T3 fibroblast cytotoxicity, confirmation, cytotoxicity control, cell-based, cherry-pick, single point, set 2; inhibition, % at 24.9 µM; NIH/3T3 viability, CellTiter-Glo ATP luminescence, 90 h; shares compounds with T cruzi growth-1; AID 651744, 2012; hit rate 56% among 5,600;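 active means mean loss of cell viability signal at or above a set limit, and enough replicates individually reaching it; inconclusive means meets only the mean limit or only the replicate share; inactive means meets neither condition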
Large screens that a line does not name were inactive (follow-up assays come after a bar, where shown).

C[C@@H]1CN([C@@H](C)CO)C(=O)c2cc(NC(=O)Cc3ccccc3)ccc2O[C@@H](C)CCCCO[C@@H]1CN(C)S(=O)(=O)c1ccc(Cl)cc1	T cruzi growth-1 111, Pf Dd2 growth -85 (no result: IDH1 mut inh) | T cruzi growth-2 101 | T cruzi growth-3 inactive | 3T3 cytotox inactive | NIH3T3 tox 2 inactive
C/C=C/c1ccc2c(c1)O[C@@H](CN(C)C(=O)c1cccc(F)c1)[C@@H](C)CN([C@@H](C)CO)S2(=O)=O	T cruzi growth-1 inconclusive | T cruzi growth-2 inactive | T cruzi growth-3 inactive | 3T3 cytotox inactive | NIH3T3 tox 2 inconclusive
CC(C)C#Cc1ccc([C@@H]2[C@@H](CO)N3C(=O)CN(C(=O)C4CCCCC4)C[C@H]23)cc1	none (no result: T cruzi growth-1, IDH1 mut inh)
C[C@@H]1CN([C@H](C)CO)C(=O)c2cc(NS(=O)(=O)c3cccs3)ccc2O[C@H]1CN(C)Cc1ccc(C(=O)Nc2ccccc2N)cc1	none
C[C@H]1CCCCO[C@H](CN(C)Cc2ccc(C(F)(F)F)cc2)[C@@H](C)CN([C@@H](C)CO)C(=O)c2cc(NS(=O)(=O)c3cccs3)ccc2O1	T cruzi growth-1 113 (no result: IDH1 mut inh) | T cruzi growth-2 98 | T cruzi growth-3 107 | 3T3 cytotox inactive | NIH3T3 tox 2 103
C[C@@H]1CCCCO[C@H](CN(C)Cc2ccc(C(F)(F)F)cc2)[C@H](C)CN([C@@H](C)CO)C(=O)c2cc(NC(=O)Cc3ccccc3)ccc2O1	none (no result: GASC1 inh, IDH1 mut inh)
COCCNC(=O)C[C@H]1CC[C@@H]2[C@H](COC[C@@H](O)CN2Cc2cccc(-c3ccncc3)c2)O1	T cruzi growth-1 108.6 (no result: IDH1 mut inh) | T cruzi growth-2 inactive | T cruzi growth-3 inactive | 3T3 cytotox inactive | NIH3T3 tox 2 inactive
C[C@H](CO)N1C[C@H](C)[C@H](CN(C)C(=O)Nc2ccccc2)OCc2ccccc2-c2c(n(C)c3ccccc23)C1=O	none
C[C@H]1CN([C@@H](C)CO)C(=O)c2cccc(NC(=O)Nc3ccc(C(F)(F)F)cc3)c2O[C@H]1CN(C)Cc1ccc2c(c1)OCO2	T cruzi growth-1 99.4 (no result: IDH1 mut inh) | T cruzi growth-2 105.7 | T cruzi growth-3 103.1 | 3T3 cytotox inactive | NIH3T3 tox 2 97.7
CC=Cc1ccc2n(c1=O)C[C@H]1[C@H](CO)[C@@H](C(=O)NCCCN(C)C)[C@@H]2N1C(=O)c1ccccc1F (mixture of isomers)	T cruzi growth-1 active (no result: Pf Dd2 growth, IDH1 mut inh) | T cruzi growth-2 inconclusive | T cruzi growth-3 inactive | 3T3 cytotox inactive | NIH3T3 tox 2 inactive
COc1ccc(S(=O)(=O)N(C)C[C@H]2OCCCC[C@H](C)Oc3ccc(NC(=O)Cc4ccccc4)cc3C(=O)N([C@@H](C)CO)C[C@@H]2C)cc1	T cruzi growth-1 inconclusive, Pf Dd2 growth -83 (no result: IDH1 mut inh) | T cruzi growth-2 107 | T cruzi growth-3 inactive | 3T3 cytotox inactive | NIH3T3 tox 2 inactive
COc1ccc(CN(C)C[C@@H]2OCCCC[C@@H](C)Oc3ccc(NS(=O)(=O)c4ccc(Cl)cc4)cc3C(=O)N([C@@H](C)CO)C[C@@H]2C)cc1	T cruzi growth-1 inconclusive | T cruzi growth-2 inconclusive | T cruzi growth-3 inactive | 3T3 cytotox inactive | NIH3T3 tox 2 107.3
Cc1ccccc1-c1ccc([C@@H]2[C@H](CO)N3CCCCN(C(=O)Nc4ccc(F)cc4)C[C@@H]23)cc1	T cruzi growth-1 103 (no result: IDH1 mut inh) | T cruzi growth-2 inactive | T cruzi growth-3 107 | 3T3 cytotox 117 | NIH3T3 tox 2 103
N#C[C@@H]1[C@H](c2ccc(-c3cccc(F)c3)cc2)[C@@H](CO)N1S(=O)(=O)c1cccc(F)c1	T cruzi growth-1 101.5 (no result: IDH1 mut inh) | T cruzi growth-2 105.5 | T cruzi growth-3 102.9 | 3T3 cytotox inactive | NIH3T3 tox 2 104.7
Cc1cc([N+](=O)[O-])ccc1NC(=O)CSc1n[nH]c(-c2ccc(Cl)cc2)n1	none (no result: T cruzi growth-1, Pf Dd2 growth, GASC1 inh)
C[C@H](CO)N1C[C@H](C)[C@H](CN(C)S(=O)(=O)c2ccc(Cl)cc2)Oc2ccc(NC(=O)CCCCCC(=O)Nc3ccccc3N)cc2C1=O	none (no result: T cruzi growth-1)
Cc1cc(C(=O)Nc2cccc3c2O[C@H](CN(C)Cc2ccc(C(=O)Nc4ccccc4N)cc2)[C@H](C)CN([C@@H](C)CO)C3=O)n(C)n1	T cruzi growth-1 93, Pf Dd2 growth -82 (no result: IDH1 mut inh) | T cruzi growth-2 inactive | T cruzi growth-3 inactive | 3T3 cytotox 46 | NIH3T3 tox 2 91
C[C@H](CO)N1C[C@H](C)[C@@H](CN(C)C(=O)CCCN(C)C)OCCCC[C@H](C)Oc2ccc(NC(=O)Nc3cccc4ccccc34)cc2C1=O	none
CC(C)NC(=O)Nc1cccc2c1O[C@@H](CN(C)Cc1ccc(C(=O)Nc3ccccc3N)cc1)[C@@H](C)CN([C@H](C)CO)C2=O	none (no result: T cruzi growth-1)
O=S(=O)(Cc1ccc2nonc2c1)c1cccs1	none (no result: T cruzi growth-1, Pf Dd2 growth, GASC1 inh)
COC(=O)[C@@H]1[C@@H](CO)[C@@H]2Cn3c(ccc(-c4ccccc4OC)c3=O)[C@@H]2N1CC1CCCCC1	none (no result: T cruzi growth-1, IDH1 mut inh)
C/C=C/c1ccc([C@@H]2[C@@H](C#N)N(S(=O)(=O)c3cccc(F)c3)[C@@H]2CO)cc1	T cruzi growth-1 107.1 (no result: IDH1 mut inh) | T cruzi growth-2 inactive | T cruzi growth-3 inactive | 3T3 cytotox inactive | NIH3T3 tox 2 25.2
Cc1cc(C(=O)Nc2cccc3c2O[C@@H](CN(C)Cc2ccc(C(F)(F)F)cc2)[C@@H](C)CN([C@@H](C)CO)C3=O)n(C)n1	T cruzi growth-1 96 (no result: IDH1 mut inh) | T cruzi growth-2 inactive | T cruzi growth-3 inactive | 3T3 cytotox inactive | NIH3T3 tox 2 inconclusive
O=C(C1CCC1)N1CC[C@@H]2[C@H]1c1cc(-c3cccc(F)c3)ccc1N[C@@H]2CO	T cruzi growth-1 101.0 (no result: IDH1 mut inh) | T cruzi growth-2 104.6 | T cruzi growth-3 108.7 | 3T3 cytotox inactive | NIH3T3 tox 2 73.9
COc1ccccc1CNC(=O)C[C@H]1CC[C@@H]2[C@H](COC[C@H](O)CN2Cc2cccc(-c3ccncc3)c2)O1	T cruzi growth-1 120.7 (no result: Pf Dd2 growth, IDH1 mut inh) | T cruzi growth-2 102.4 | T cruzi growth-3 inactive | 3T3 cytotox inactive | NIH3T3 tox 2 25.0
COc1ccc(S(=O)(=O)N(C)CC(N)=O)cc1Cl	none (no result: T cruzi growth-1, Pf Dd2 growth, GASC1 inh)
O=C(C1CCCC1)N1CC[C@H]2[C@H](CO)Nc3ccc(C#Cc4ccc(F)cc4)cc3[C@H]21	none (no result: T cruzi growth-1, GASC1 inh, IDH1 mut inh)
OC[C@H]1CC[C@@H]2O[C@H](CCc3ccc(-c4ccc(F)cc4)cc3)[C@@H](n3cc(C4CC4)nn3)C[C@@H]2O1	none (no result: T cruzi growth-1, GASC1 inh, IDH1 mut inh)
C[C@@]12C[C@]3(O)O[C@H](O1)C1(COC(=O)c4ccccc4)[C@H]3C[C@@]12O[C@@H]1O[C@H](COC(=O)c2ccccc2)[C@@H](O)[C@H](O)[C@H]1O	none (no result: T cruzi growth-1, Pf Dd2 growth, GASC1 inh)
C[C@@H]1CN([C@H](C)CO)C(=O)c2cc(NC(=O)Nc3ccc4c(c3)OCO4)ccc2O[C@@H](C)CCCCO[C@H]1CN(C)S(=O)(=O)c1ccc(F)cc1	none (no result: IDH1 mut inh)
